In ChEMBL document CHEMBL1148428, “Carbazolothiophene-2-carboxylic acid derivatives as endothelin receptor antagonists” (Bioorg Med Chem Lett, 2004):
Non-standard residues stand in square brackets, D forms with d. Residues, ends and D or L forms follow the SMILES beside them.

tested on: not listed separately; test: Evaluated for inhibition of ET-1 induced Calcium channel [Ca+2]i in CHO-K1 cells transfected with the rat ETA-expression plasmid DNA; format: functional, cell-based
Procedure, shortened: (§1)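 Rat ETA receptor plasmid transfected into CHO-K1 cells by lipofection. Cells preloaded with fura-2 AM, then stimulated with ET-1 at 10^-7 M. The rise in [Ca2+]i was read ratiometrically, with excitation at 340/380 nm and emission at 510 nm. The ET-1 response alone was set as 100%, and inhibition by compounds is expressed relative to it.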

Row | Compound | IC50 [µM]
1 | CC1(c2ccc(O)cc2)c2cc(C(=O)O)sc2C(=O)c2c1c1ccccc1n2Cc1ccccc1 (configuration not stated) | ~0.01

tested on: not listed separately; test: Evaluated for inhibition of ET-1 induced Calcium channel [Ca+2]i in CHO-K1 cells transfected with the rat ETA-expression plasmid DNA at 10 nM; format: functional; procedure, shortened: as §1

Row | Compound | inhibition at 0.01 µM [%]
2 | CCCOc1ccc2c(c1)[C@@H](c1ccc(OC)cc1OCC(=O)O)[C@H](C(=O)O)[C@H]2c1ccc2c(c1)OCO2 [SB-209670] | ~85

tested on: not listed separately; test: Evaluated for inhibition of ET-1 induced Calcium channel [Ca+2]i in CHO-K1 cells transfected with the rat ETA-expression plasmid DNA at 10E-6M; format: functional; procedure, shortened: as §1

Row | Compound | inhibition at 1 µM [%]
3 | Cn1c2c(c3ccccc31)C(C)(c1ccc(OCC(=O)O)cc1)c1cc(C(=O)O)sc1C2=O (configuration not stated) | > 75
4 | CC(C)C[C@@H]1NC(=O)[C@@H](C(C)C)NC(=O)[C@@H]2CCCN2C(=O)[C@@H](CC(=O)O)NC(=O)[C@@H](Cc2c[nH]c3ccccc23)NC1=O [BQ-123] (cyclo(L[dW][dD]P[dV])) | ~60
5 | CC1(c2ccc(O)cc2)c2cc(C(=O)O)sc2C(=O)c2c1c1ccccc1n2Cc1ccccc1 (configuration not stated) | > 75
6 | Cn1c2c(c3ccccc31)C(C)(c1cccc(CC(=O)O)c1)c1cc(C(=O)O)sc1C2=O (configuration not stated) | > 75
7 | Cn1c2c(c3ccccc31)C(C)(c1cccc(CCCC(=O)O)c1)c1cc(C(=O)O)sc1C2=O (configuration not stated) | > 75
8 | Cn1c2c(c3ccccc31)C(C)(c1ccc(OCCCC(=O)O)cc1)c1cc(C(=O)O)sc1C2=O (configuration not stated) | > 75

tested on: CHO-K1; test: Evaluated for inhibition of ET-1 induced Calcium channel [Ca+2]i in CHO-K1 cells transfected with the rat ETA-expression plasmid DNA at 10E-6M; Low inhibition; format: functional, cell-based; procedure, shortened: as §1

Row | Compound | inhibition
9 | COc1ccc(Cn2c3c(c4ccccc42)C(C)(c2ccccc2)c2cc(C(=O)O)sc2C3=O)cc1 (configuration not stated) | Weak inhibition
10 | CC1(c2ccccc2)c2cc(C(=O)O)sc2C(=O)c2c1c1ccccc1n2Cc1ccc(OCC(=O)O)cc1 (configuration not stated) | Weak inhibition
11 | COc1ccc(C2(C)c3cc(C(=O)O)sc3C(=O)c3c2c2ccccc2n3Cc2ccccc2)cc1 (configuration not stated) | Weak inhibition
12 | CC1(c2ccccc2)c2cc(C(=O)O)sc2C(=O)c2c1c1ccccc1n2Cc1ccc(O)cc1 (configuration not stated) | Weak inhibition
13 | COc1cccc(C2(C)c3cc(C(=O)O)sc3C(=O)c3c2c2ccccc2n3Cc2ccccc2)c1 (configuration not stated) | Weak inhibition
14 | CC1(c2cccc(CC(=O)O)c2)c2cc(C(=O)O)sc2C(=O)c2c1c1ccccc1n2Cc1ccccc1 (configuration not stated) | Weak inhibition

tested on: not listed separately; test: Evaluated for inhibition of ET-1 induced Calcium channel [Ca+2]i in CHO-K1 cells transfected with the rat ETA-expression plasmid DNA at 10E-6M; range- 50-70%; format: functional; procedure, shortened: as §1

Row | Compound | inhibition at 1 µM [%]
15 | CC1(c2ccc(OCC(=O)O)cc2)c2cc(C(=O)O)sc2C(=O)c2c1c1ccccc1n2Cc1ccccc1 (configuration not stated) | < 70
16 | CC1(c2cccc(O)c2)c2cc(C(=O)O)sc2C(=O)c2c1c1ccccc1n2Cc1ccccc1 (configuration not stated) | < 70
17 | COc1cccc(C2(C)c3cc(C(=O)O)sc3C(=O)c3c2c2ccccc2n3C)c1 (configuration not stated) | < 70
